In general, Ki refers to a measure of affinity in units of concentration, obtained from inhibition or displacement.

Results on four compounds are retold here after ChEMBL document CHEMBL4007410, “Fluorinated Chaperone-β-Cyclodextrin Formulations for β-Glucocerebrosidase Activity Enhancement in Neuronopathic Gaucher Disease” (J Med Chem, 2017).

The nature of data set [1]: Solubility of the compound in presence of beta-cyclodextrin. It counts as physicochemical.
Another data set is filed under the species Homo sapiens. The data set is described as follows: Inhibition of human lysosomal alpha-galactosidase assessed as formation of 4-methylumbelliferone from 4-methylumbelliferyl alpha-D-galactopyranoside up to 200 uM by luminescence spectrophotometry. Put shortly: (§1)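 Cells were scraped into ice-cold water (10⁶ cells/mL), sonicated and centrifuged, and protein was quantified. Lysate in 0.1% Triton X-100 was incubated at 37 °C with the matching 4-MU-conjugated glycoside in 0.1 M citrate, pH 4.5, with increasing chaperone or βCD-complex concentrations up to 200 μM. Reactions were stopped with glycine-NaOH, pH 10.7, and read at ex 340/em 460 nm.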

Data set [2] has as its target T1, Beta-galactosidase (Homo sapiens) (UniProt P16278).
T1 sequence (whole entry): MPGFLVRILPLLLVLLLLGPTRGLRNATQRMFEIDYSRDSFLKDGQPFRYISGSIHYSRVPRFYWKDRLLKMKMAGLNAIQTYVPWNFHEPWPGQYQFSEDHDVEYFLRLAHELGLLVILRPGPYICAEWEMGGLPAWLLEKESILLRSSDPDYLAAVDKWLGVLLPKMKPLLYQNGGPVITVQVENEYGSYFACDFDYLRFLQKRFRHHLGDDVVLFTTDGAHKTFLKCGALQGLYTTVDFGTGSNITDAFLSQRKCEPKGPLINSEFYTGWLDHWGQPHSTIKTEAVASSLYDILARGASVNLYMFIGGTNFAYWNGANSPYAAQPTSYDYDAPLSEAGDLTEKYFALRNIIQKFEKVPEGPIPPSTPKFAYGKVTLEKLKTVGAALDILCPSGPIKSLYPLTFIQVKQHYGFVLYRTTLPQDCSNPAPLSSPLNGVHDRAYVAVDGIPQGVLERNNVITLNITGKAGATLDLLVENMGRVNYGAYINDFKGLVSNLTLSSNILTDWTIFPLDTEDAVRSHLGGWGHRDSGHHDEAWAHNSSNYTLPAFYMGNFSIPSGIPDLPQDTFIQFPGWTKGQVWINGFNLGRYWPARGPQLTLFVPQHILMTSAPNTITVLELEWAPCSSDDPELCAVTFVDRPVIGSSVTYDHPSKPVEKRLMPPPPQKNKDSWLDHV
The data set is described as follows: Inhibition of human lysosomal beta-galactosidase assessed as formation of 4-methylumbelliferone from 4-methylumbelliferyl beta-D-galactopyranoside up to 200 uM by luminescence spectrophotometry. The method, boiled down:
as §1

For data set [3], the target named is T2, Beta-mannosidase (Homo sapiens) (UniProt O00462).
T2 sequence (whole entry): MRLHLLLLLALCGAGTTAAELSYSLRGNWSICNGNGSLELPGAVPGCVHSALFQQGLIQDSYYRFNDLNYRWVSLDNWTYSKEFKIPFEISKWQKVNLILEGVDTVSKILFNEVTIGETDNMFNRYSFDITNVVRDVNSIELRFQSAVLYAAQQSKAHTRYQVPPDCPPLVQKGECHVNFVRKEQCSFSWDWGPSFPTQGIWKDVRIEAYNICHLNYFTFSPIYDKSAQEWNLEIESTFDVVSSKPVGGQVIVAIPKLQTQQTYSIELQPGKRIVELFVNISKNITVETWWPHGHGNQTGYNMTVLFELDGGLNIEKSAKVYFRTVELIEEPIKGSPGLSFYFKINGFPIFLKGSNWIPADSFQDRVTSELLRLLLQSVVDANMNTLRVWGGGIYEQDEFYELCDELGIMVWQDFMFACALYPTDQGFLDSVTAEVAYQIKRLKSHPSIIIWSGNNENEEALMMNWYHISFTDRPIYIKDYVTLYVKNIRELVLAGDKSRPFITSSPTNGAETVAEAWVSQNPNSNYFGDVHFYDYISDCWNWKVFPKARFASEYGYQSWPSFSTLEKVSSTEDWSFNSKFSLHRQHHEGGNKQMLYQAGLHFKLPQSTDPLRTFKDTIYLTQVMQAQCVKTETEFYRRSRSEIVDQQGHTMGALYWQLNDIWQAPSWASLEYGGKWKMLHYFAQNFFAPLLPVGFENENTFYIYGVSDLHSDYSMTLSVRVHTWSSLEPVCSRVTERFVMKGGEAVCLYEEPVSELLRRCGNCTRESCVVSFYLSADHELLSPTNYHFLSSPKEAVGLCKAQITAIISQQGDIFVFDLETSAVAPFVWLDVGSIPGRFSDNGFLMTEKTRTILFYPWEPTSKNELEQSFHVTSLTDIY
The data set is described as follows: Inhibition of human lysosomal beta-mannosidase assessed as formation of 4-methylumbelliferone from 4-methylumbelliferyl alpha-D-glucopyranoside up to 200 uM by luminescence spectrophotometry. Put shortly:
as §1

The target of data set [4] is T3, Lysosomal acid glucosylceramidase (Homo sapiens, UniProt P04062).
T3 sequence (P04062 whole entry): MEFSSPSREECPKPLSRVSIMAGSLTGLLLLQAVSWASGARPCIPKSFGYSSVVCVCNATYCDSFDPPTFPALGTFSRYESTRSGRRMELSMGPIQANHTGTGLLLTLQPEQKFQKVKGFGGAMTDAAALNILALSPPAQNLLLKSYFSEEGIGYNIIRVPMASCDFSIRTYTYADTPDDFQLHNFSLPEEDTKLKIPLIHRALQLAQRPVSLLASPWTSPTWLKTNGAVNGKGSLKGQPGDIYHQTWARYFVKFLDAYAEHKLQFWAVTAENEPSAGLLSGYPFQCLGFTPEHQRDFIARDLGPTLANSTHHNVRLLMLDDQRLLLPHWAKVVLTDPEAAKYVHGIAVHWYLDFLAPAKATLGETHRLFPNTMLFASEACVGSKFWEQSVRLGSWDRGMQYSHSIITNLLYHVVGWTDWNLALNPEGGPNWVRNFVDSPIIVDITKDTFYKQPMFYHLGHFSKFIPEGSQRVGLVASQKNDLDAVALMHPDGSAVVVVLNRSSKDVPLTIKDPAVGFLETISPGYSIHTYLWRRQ
The data set is described as follows: Inhibition of human GCase assessed as formation of 4-methylumbelliferone from […] at pH 5 in presence of beta-cyclodextrin by luminescence spectrophotometry.

Data set [5] has as its system Saccharomyces cerevisiae. The data set is described as follows: Inhibition of yeast alpha-glucosidase at 2 mM using beta-D-glycopyranoside after 10 to 30 mins in presence of beta-cyclodextrin by spectrophotometry. Put shortly: (§2)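 Commercial glycosidases were assayed with o-nitrophenyl (E. coli β-galactosidase) or p-nitrophenyl glycoside substrate near KM. Buffer was phosphate, or phosphate-citrate for mannosidases and amyloglucosidase, at each enzyme's optimal pH. Enzyme was added last. Incubation ran 10-30 min at 37 °C (55 °C for amyloglucosidase), then was quenched with 1 M Na2CO3 and read at A405. Free compounds were tested up to 1 mM; 1:1 βCD complexes up to 2 mM.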

In data set [6] the test system is Saccharomyces cerevisiae. Kind of data set: Inhibition of yeast isomaltase at 2 mM using beta-D-glycopyranoside after 10 to 30 mins in presence of beta-cyclodextrin by spectrophotometry. The method, boiled down: as §2
The test system of the next data set is Helix pomatia. Kind of data set: Inhibition of Helix pomatia beta-mannosidase at 2 mM using beta-D-glycopyranoside after 10 to 30 mins in presence of beta-cyclodextrin by spectrophotometry. Put shortly: as §2

Molecules are shown by their SMILES. Calls of active or inactive are those of the source. No cut-off for these calls is given here.

For the compound `O=C(CCC(F)(F)C(F)(F)C(F)(F)C(F)(F)C(F)(F)C(F)(F)F)NCCCCNC(=S)N1[C@@H]2CO[C@H]1[C@H](O)[C@@H](O)[C@@H]2O`, the solubility result in data set [1] is recorded as “Soluble”. Further, the inhibition result (in the data set listed under Homo sapiens; in data set [2]; in data set [3]; in the data set on Saccharomyces cerevisiae [5]; in the data set with Saccharomyces cerevisiae [6]; in the data set on Helix pomatia) was “inactive” throughout. For the same compound, the Ki in data set [4] is 1.4 µM.

As to `O=C(CCC(F)(F)C(F)(F)C(F)(F)C(F)(F)C(F)(F)C(F)(F)F)NCCCCCCCCCNC(=S)N1[C@@H]2CO[C@H]1[C@H](O)[C@@H](O)[C@@H]2O`, the solubility entry in data set [1] is on record as “Soluble”. For the same compound, the inhibition result (in the data set listed under Homo sapiens; in data set [2]; in data set [3]; in the data set on Saccharomyces cerevisiae [5]; with Saccharomyces cerevisiae [6]; with Helix pomatia) was “inactive” in each case. For the same compound, in data set [4], the Ki stood at 7.2 µM.

As for `O=C(CCC(F)(F)C(F)(F)C(F)(F)C(F)(F)F)NCCCCCCCCCNC(=S)N1[C@@H]2CO[C@H]1[C@H](O)[C@@H](O)[C@@H]2O`, in data set [1], the solubility entry is recorded as “Soluble”. In addition, the inhibition entry (in the data set listed under Homo sapiens; in data set [2]; in data set [3]; in the data set on Saccharomyces cerevisiae [5]; in the data set on Saccharomyces cerevisiae [6]; in the data set on Helix pomatia) was “inactive” in each case. For the same compound, the inhibitory constant (Ki) in data set [4] was 8.2 µM.

For the compound `O=C(CCC(F)(F)C(F)(F)C(F)(F)C(F)(F)F)NCCCCNC(=S)N1[C@@H]2CO[C@H]1[C@H](O)[C@@H](O)[C@@H]2O`, the solubility entry in data set [1] is listed as “Soluble”. Further, the inhibition entry (in the data set listed under Homo sapiens; in data set [2]; in data set [3]; in the data set on Saccharomyces cerevisiae [5]; with Saccharomyces cerevisiae [6]; in the data set with Helix pomatia) was “inactive” throughout. In data set [4], the Ki amounted to 4.5 µM.
